Laboratory results: ChEMBL document CHEMBL2346495, “Evaluation of HIV-1 inhibition by stereoisomers and analogues of the sesquiterpenoid hydroquinone peyssonol A” (Bioorg Med Chem Lett, 2013)

What was measured:
[1] = Therapeutic index, ratio of CC50 for human MT2 cells to EC50 for recombinant HIV1 expressing Rep-Rluc Sac II; format: cell-based; details: read-out: Ratio CC50/EC50
Summary of the method: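 Therapeutic index computed as CC50 (XTT viability of uninfected MT-2 cells, serial dilutions) over EC50 (luciferase output after 5-day infection of MT-2 cells with HIV-1 NL-Rluc in the presence of compounds). Each input is averaged from two to four experiments.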

[2] = test system: Human immunodeficiency virus 1; assay: Antiviral activity against recombinant HIV1 expressing Rep-Rluc Sac II infected in human MT2 cells after 5 days by luciferase reporter gene assay; format: functional, organism-based; details: Human immunodeficiency virus 1, MT2, 120 h
Summary of the method: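 MT-2 human lymphocytes infected with recombinant HIV-1 NL-Rluc (Rep-Rluc Sac II) in the presence of compounds; 5-day incubation, then cells processed and virus growth quantified by expressed luciferase. EC50 values averaged from two to four experiments.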

[3] = Cytotoxicity against human MT2 cells by XTT assay; format: cell-based
Summary of the method: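 Uninfected MT-2 cells, run in parallel with the antiviral screen, exposed to serially diluted compounds; viability read by XTT assay. CC50 averaged from two to four experiments.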

Row | SMILES | selectivity ratio [1] | EC50 [2] [µM] | CC50 [3] [µM]
1 | O=Cc1cc(O)c(CC2CCCCC2)cc1O | > 25 | 4 | > 100
2 | CC1=CC[C@H]2C(C)(C)[C@@H](Br)CC[C@]2(C)[C@@H]1Cc1cc(O)c(C=O)cc1O | 4 | 0.9 | 4
3 | CC1=C(Cc2cc(O)c(C=O)cc2O)[C@@]2(C)CC[C@H](Br)C(C)(C)[C@@H]2CC1 | 5 | 0.8 | 4
4 | CC1(C)[C@@H](Br)CC[C@@]2(C)[C@H]1CC[C@@](C)(O)[C@H]2CO | 44 | 2 | 90
5 | CC1(C)CCC[C@@]2(C)[C@H]1CC[C@@]1(C)OC(=O)OC[C@@H]21 | 17 | 2 | 30
6 | CC1(C)[C@@H](Cl)CC[C@@]2(C)[C@H]1CC[C@@]1(C)OC(=O)OC[C@@H]21 | 4 | 10 | 40
7 | CC1(C)[C@@H](I)CC[C@@]2(C)[C@H]1CC[C@@]1(C)OC(=O)OC[C@@H]21 | 6 | 5 | 30
8 | Cc1cc(O)c(C=O)cc1O | 3 | 10 | 30
9 | CC(=O)OC[C@H]1[C@@]2(C)CC[C@H](Br)C(C)(C)[C@H]2CC[C@]1(C)O | > 2 | 40 | > 100
10 | CC(=O)OC[C@@H]1[C@@]2(C)CC[C@H](Br)C(C)(C)[C@H]2CC[C@]1(C)O | 3 | 20 | 70
11 | CC(=O)OC[C@@H]1[C@@]2(C)CC[C@H](Br)C(C)(C)[C@@H]2CC[C@@]1(C)O | 3 | 10 | 40
12 | CC(=O)OC[C@H]1[C@@]2(C)CC[C@H](Br)C(C)(C)[C@@H]2CC[C@@]1(C)O | 8 | 10 | 90
13 | CC1(C)[C@H]2CC[C@]3(C)OC(=O)OC[C@H]3[C@@]2(C)CC[C@@H]1Br | > 11 | 9 | > 100
14 | CC1(C)[C@H]2CC[C@]3(C)OC(=O)OC[C@@H]3[C@@]2(C)CC[C@@H]1Br | 9 | 7 | 70
15 | CC1(C)[C@@H](Br)CC[C@]2(C)[C@H]3COC(=O)O[C@]3(C)CC[C@@H]12 | > 10 | 10 | > 100
16 | CC1(C)[C@@H](Br)CC[C@@]2(C)[C@H]1CC[C@@]1(C)OC(=O)OC[C@@H]21 | 23 | 4 | 90
17 | C=C1CC[C@@H]2C(C)(C)[C@@H](Br)CC[C@]2(C)[C@@H]1Cc1cc(O)c(C=O)cc1O | 7 | 0.7 | 5
18 | C=C1CC[C@@H]2C(C)(C)[C@@H](Br)CC[C@]2(C)[C@H]1Cc1cc(O)c(C=O)cc1O | 8 | 0.5 | 4
19 | C=C1CC[C@H]2C(C)(C)[C@@H](Br)CC[C@]2(C)[C@H]1Cc1cc(O)c(C=O)cc1O | 4 | 0.5 | 2
20 | CC1(C)[C@@H](Br)CC[C@@]2(C)[C@H]1CC[C@@]1(C)Oc3cc(C=O)c(O)cc3C[C@@H]21 | 5 | 1 | 5
21 | CC1=CC[C@H]2C(C)(C)[C@@H](Br)CC[C@]2(C)[C@@H]1Cc1cc(O)c(CC(=O)O)cc1O [PEYSSONOIC ACID A] | > 2 | 50 | > 100
22 | C=C1CC[C@H]2C(C)(C)[C@@H](Br)CC[C@]2(C)[C@@H]1Cc1cc(O)c(C=O)cc1O [PEYSSONOL A] | 4 | 1 | 4
